The nature of experiment [1]: HUVEC growth inhibition – cell-based, human, primary screen (AID 575;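 active means viability at or below 30% in both replicate assays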;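 further: 100% = median of untreated cell wells with 0.1% DMSO on each plate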). Conditions: HUVEC proliferation, CellTiter-Glo luminescence, 72 h; at 10 µM; stronger effect = lower value. The gist of the method:
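Assay system: primary human umbilical vein endothelial cells / Buffer or medium: endothelial basal medium with 2% FBS plus growth supplements / Compound dosing: one dose, 10 µM final, 0.1% DMSO / Timing: 72 h treatment at 37 °C / Signal: CTG luminescence / Benchmarks: 32 DMSO-only cell-control wells (high), 32 MePR drug-control wells (low) per plate / Plate: collagen-coated 384-well format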
Background: ATP-based viability assays read luminescence as a measure of living cells.

Experiment [2] is described as follows: H69AR cell proliferation blockers – human, duplicate replicates, primary screen (AID 580).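 Further: 100% = mean luminescence of untreated wells and 0% = no signal.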 As to conditions: H69AR lung tumor cells viability, ATP luminescence, 72 h; at 10 µM; stronger effect = lower value.
Experiment [3] is described as follows: MRP1 drug-resistance reversers in H69AR cells – cell-based, doxorubicin co-treatment, pilot screen (AID 601;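 active means viability loss from added drug above about 55%, and viability with drug at most 40%, in both replicates, limit read from the data, passing the limit was not always enough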). Conditions: CellTiter-Glo, 72 h, at 10 µM; for differential viability (reversal): stronger effect = higher value.
The nature of experiment [4]: yeast transport mutant growth inhibition pilot in 384-well plates, post-Golgi transport modulator project (AID 636; in the data active means inhibition above about 31%). Conditions: absorbance 615 nm, about 18 h, stronger effect = higher value.
Experiment [5] in a line: growth suppression of yeast trafficking mutant, preliminary HTS, modulators of trafficking downstream of Golgi apparatus project, 1536-format plate, OD 615 nm (AID 637; in the data active means inhibition above about 30%). Conditions: yeast transport mutant growth, absorbance 615 nm, 18 h; stronger effect = higher value.
The mark [6] stands for this setting: H69AR cells + 2 uM doxorubicin, measured here: viability with 2 uM doxorubicin, stronger effect = lower value.
Setting [7] is: H69AR cells, compound alone cytotoxicity.

The source made the active and inactive calls.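 How the source made its calls, unless noted: active means viability at or under a set limit in both replicates, limit being median viability minus 3 SD (cut at about 48% in these data, passing the limit was not always enough); inconclusive means at or under the limit in just one replicate; inactive means at or above the limit in both replicates.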

Regarding `COC(=O)C1=C(C)N(c2ccc(C(=O)OC)cc2)C(=O)C1`, the viability (usually a read-out of living cells in per cent, often relative to untreated cells) in experiment [1] is 86.9% (inactive); in experiment [2], 88.8% (inactive); in experiment [3] (setting [6]), 86%; in experiment [3] (setting [7]) it was 88.8%. Besides, the differential viability (reversal) in experiment [3] (H69AR cells + 2 uM doxorubicin) was 2.86% (inactive). Moreover, the figures for the inhibition in experiment [4] and in experiment [5] were -0.39% (inactive) and 1.43% (inactive), respectively.
Regarding `CCOC(=O)CN(C)Cc1c[nH]c2ccccc12`, the viability in experiment [1] is 80.4% (inactive); in experiment [2], 87.1% (inactive); in experiment [3] (setting [6]) it was 98.7%; in experiment [3] (setting [7]), 87.1%. The differential viability (reversal) in experiment [3] (H69AR cells + 2 uM doxorubicin) is -11.6% (inactive). Further, the inhibition – broadly, the drop in the measured response relative to a control, in per cent – in experiment [4] is -4.47% (inactive); in experiment [5], 7.14% (inactive).
Consider `CN(C)S(=O)(=O)n1cnc(-c2ccccc2)c1-c1ccccc1`, for which the viability in experiment [1] was 99.8% (inactive); in experiment [2], 98.3% (inactive); in experiment [3] (setting [6]) it was 102%; in experiment [3] (setting [7]), 98.3%. Also, the differential viability (reversal) in experiment [3] (H69AR cells + 2 uM doxorubicin) was -3.79% (inactive). In addition, the inhibition is -1.32% (inactive) in experiment [4] and -2.86% (inactive) in experiment [5].
`CC(=O)N1C(=O)c2cccc3cccc(c23)C(=O)N1C(C)=O`: the viability in experiment [1] is 96.1% (inactive); in experiment [2] it was 91.8% (inactive); in experiment [3] (setting [6]), 93%; in experiment [3] (setting [7]) it was 91.8%. Also, the differential viability (reversal) in experiment [3] (H69AR cells + 2 uM doxorubicin) is -1.27% (inactive). Moreover, the inhibition in experiment [4] was -1.05% (inactive); in experiment [5] it was -1.43% (inactive).
In the case of `CCc1nnc(NC(=O)CSc2nc3ccccc3s2)s1`, the viability in experiment [1] was 93% (inactive); in experiment [2], 101% (inactive); in experiment [3] (setting [6]) it was 91.1%; in experiment [3] (setting [7]) it was 101%. In addition, the differential viability (reversal) in experiment [3] (H69AR cells + 2 uM doxorubicin) is 10.1% (inactive). The inhibition in experiment [4] is -2.24% (inactive); in experiment [5] it was 0.48% (inactive).
Consider `CCc1nnc(NC(=O)OCc2ccccc2)s1`, for which the viability in experiment [1] is 106% (inactive); in experiment [2], 102% (inactive); in experiment [3] (setting [6]), 94.9%; in experiment [3] (setting [7]) it was 102%. Further, the differential viability (reversal) in experiment [3] (H69AR cells + 2 uM doxorubicin) was 7.5% (inactive). Also, the inhibition in experiment [4] was -0.91% (inactive); in experiment [5], 11.4% (inactive).
On to `O=C(Nc1ccc(S(=O)(=O)NCCc2ccccc2)cc1)c1ccc(Br)o1`, for which the viability in experiment [1] is 72.4% (inactive); in experiment [2], 108% (inactive); in experiment [3] (setting [6]), 91.5%; in experiment [3] (setting [7]) it was 108%. The differential viability (reversal) in experiment [3] (H69AR cells + 2 uM doxorubicin) was 16.8% (inactive). The inhibition was -1.32% (inactive) in experiment [4] and -6.35% (inactive) in experiment [5].
On to `C=C(C)Cn1c(CCNC(=O)CC)nc2ccccc21`, for which the viability in experiment [1] is 100% (inactive); in experiment [2], 104% (inactive); in experiment [3] (setting [6]), 91.4%; in experiment [3] (setting [7]), 104%. The differential viability (reversal) in experiment [3] (H69AR cells + 2 uM doxorubicin) was 12.7% (inactive). The results for the inhibition in experiment [4] and in experiment [5] were -3.95% (inactive) and -0.63% (inactive), respectively.
Take `Cc1nnc(SCC(=O)Nc2nccs2)s1`: the viability in experiment [1] was 95.7% (inactive); in experiment [2], 93% (inactive); in experiment [3] (setting [6]), 91.3%; in experiment [3] (setting [7]), 93%. Moreover, the differential viability (reversal) in experiment [3] (H69AR cells + 2 uM doxorubicin) was 1.75% (inactive). Also, the inhibition in experiment [4] is -6.67% (inactive); in experiment [5] it was -2.22% (inactive).
For the compound `CCCn1c(SCC(=O)Nc2ccccc2C(=O)OC)nc2c1c(=O)n(C)c(=O)n2C`, the viability in experiment [1] is 94.9% (inactive); in experiment [2] it was 84.5% (inactive); in experiment [3] (setting [6]), 82.2%; in experiment [3] (setting [7]), 84.5%. Besides, in experiment [3] (H69AR cells + 2 uM doxorubicin), the differential viability (reversal) is 2.33% (inactive). For the same compound, the inhibition in experiment [4] is -7.47% (inactive); in experiment [5], 3.02% (inactive).
On to `O=C(CCSc1nc(-c2ccco2)cc(C(F)(F)F)n1)NCCc1ccccc1`, for which the viability in experiment [1] was 80.7% (inactive); in experiment [2] it was 79% (inactive); in experiment [3] (setting [6]) it was 94.4%; in experiment [3] (setting [7]), 79%. Besides, the differential viability (reversal) in experiment [3] (H69AR cells + 2 uM doxorubicin) is -15.4% (inactive). In addition, the inhibition in experiment [4] is -4.53% (inactive); in experiment [5] it was 1.11% (inactive).
Take `CN(CCCC(=O)Nc1ccncc1)S(=O)(=O)c1ccc(Cl)cc1`: the viability is 56.2% (inactive) in experiment [1], 89% (inactive) in experiment [2], 104% in experiment [3] (setting [6]) and 89% in experiment [3] (setting [7]). Also, in experiment [3] (H69AR cells + 2 uM doxorubicin), the differential viability (reversal) is -14.6% (inactive). In addition, the inhibition in experiment [4] was 0.65% (inactive); in experiment [5], -5.87% (inactive).
Take `CCc1c(C(=O)NCCc2ccc(OC)c(OC)c2)[nH]c(C)c1C(C)=O`: the viability was 98.6% (inactive) in experiment [1], 87% (inactive) in experiment [2], 82.1% in experiment [3] (setting [6]) and 87% in experiment [3] (setting [7]). Also, the differential viability (reversal) in experiment [3] (H69AR cells + 2 uM doxorubicin) was 4.88% (inactive). For the same compound, the results for the inhibition in experiment [4] and in experiment [5] were -5.2% (inactive) and 3.97% (inactive), respectively.
For the compound `COc1ccc(CN(C)CC(=O)c2c(N)n(Cc3ccccc3)c(=O)n(C)c2=O)c(OC)c1`, the viability is 96.4% (inactive) in experiment [1], 93.9% (inactive) in experiment [2], 83.6% in experiment [3] (setting [6]) and 93.9% in experiment [3] (setting [7]). Also, the differential viability (reversal) in experiment [3] (H69AR cells + 2 uM doxorubicin) was 10.3% (inactive). The inhibition in experiment [4] is -3.25% (inactive); in experiment [5], 6.51% (inactive).
For `CCCS(=O)(=O)N1CCC(C(=O)NCCN2CCCC2)CC1`, the viability was 96.5% (inactive) in experiment [1], 94.9% (inactive) in experiment [2], 86.6% in experiment [3] (setting [6]) and 94.9% in experiment [3] (setting [7]). The differential viability (reversal) in experiment [3] (H69AR cells + 2 uM doxorubicin) was 8.3% (inactive). In addition, the inhibition in experiment [4] is -3.2% (inactive); in experiment [5], 2.86% (inactive).
In the case of `Cc1ccc(SC(C)c2nc(-c3ccccc3)no2)cc1` (stereo not given), the viability in experiment [1] is 114% (inactive); in experiment [2] it was 99.9% (inactive); in experiment [3] (setting [6]), 95.2%; in experiment [3] (setting [7]) it was 99.9%. Moreover, the differential viability (reversal) in experiment [3] (H69AR cells + 2 uM doxorubicin) is 4.68% (inactive). In addition, the inhibition in experiment [4] is -6.13% (inactive); in experiment [5], -5.08% (inactive).
With `O=C(Nc1ccc(S(=O)(=O)Nc2ccc(Cl)cc2)cc1)C1CCCO1` (stereo not given), the viability in experiment [1] was 62% (inactive); in experiment [2] it was 90.2% (inactive); in experiment [3] (setting [6]) it was 89.3%; in experiment [3] (setting [7]), 90.2%. Moreover, in experiment [3] (H69AR cells + 2 uM doxorubicin), the differential viability (reversal) is 0.92% (inactive). Also, the inhibition in experiment [4] was -6% (inactive); in experiment [5], -5.4% (inactive).
On to `Cc1ccc(S(=O)(=O)Cn2nnnc2C(C(C)C)N2CCN(C(=O)c3ccco3)CC2)cc1` (stereo not given), for which the viability in experiment [1] is 94.8% (inactive); in experiment [2], 91.3% (inactive); in experiment [3] (setting [6]), 83.1%; in experiment [3] (setting [7]), 91.3%. Besides, the differential viability (reversal) in experiment [3] (H69AR cells + 2 uM doxorubicin) was 8.2% (inactive). The inhibition is -4% (inactive) in experiment [4] and -4.29% (inactive) in experiment [5].
In the case of `CC(=O)NC(Cc1ccc(C)cc1)C(=O)NC1CCN(C(=O)c2cnccn2)CC1` (stereo not given), the viability in experiment [1] was 110% (inactive); in experiment [2], 93.3% (inactive); in experiment [3] (setting [6]), 91.1%; in experiment [3] (setting [7]), 93.3%. In experiment [3] (H69AR cells + 2 uM doxorubicin), the differential viability (reversal) is 2.21% (inactive). Further, the values for the inhibition in experiment [4] and in experiment [5] were -2.93% (inactive) and 2.22% (inactive), respectively.
With `O=C1CCCc2nc(N3CCCCC3)sc21`, the viability in experiment [1] was 88.9% (inactive); in experiment [2], 82.8% (inactive); in experiment [3] (setting [6]), 89.6%; in experiment [3] (setting [7]), 82.8%. In addition, the differential viability (reversal) in experiment [3] (H69AR cells + 2 uM doxorubicin) was -6.74% (inactive). The inhibition in experiment [4] was -0.27% (inactive); in experiment [5] it was -0.95% (inactive).

The record behind these values is PubChem BioAssay.
